Results gathered from unrelated publications.
Protocols differ between the studies behind these lines.
CYP2D6: Cytochrome P450 2D6 (CYP2D6, Homo sapiens, UniProt P10635)

Compound | target or system | assay | test system | conditions | quantity | result
CNC(=O)c1cc(Oc2ccc(NC(=O)Nc3ccc(Cl)c(C(F)(F)F)c3)cc2)ccn1 | WM 266-4 | cell growth or viability, MTT |  | 1.6 µg, 48 h | viability | 58.5%
CC[C@@H]1CN(C(=O)NCC(F)(F)F)C[C@@H]1c1cnc2cnc3[nH]ccc3n12 |  |  | beagle dog, plasma | oral, 1 mg/kg, single dose | AUC(0-t) | 558 ng·h/mL
CCOC(=O)C1CCN(C(=O)c2ccc(N(CC)Cc3cnc4nc(N)nc(N)c4n3)cc2)CC1 | CYP2D6 | enzyme activity, inhibitor, luciferase |  | 10 µM | inhibition | -4.18%
Cc1ccc(C(CS(=O)(=O)c2ccccc2)=NNc2nc(C)c(N=Nc3cccc(C)c3)s2)cc1 | WM 266-4 | cell growth or viability, MTT |  | 1.6 µg, 48 h | viability | 52.6%
O=C(NCCN1CCCC1)c1cc(-c2ccc(CN3CCOCC3)cc2)nc2ccc(F)cc12 |  |  | male beagle dog, blood | oral, 3 mg/kg | half-life | 20 h
Oc1c(-n2ccnn2)cnn1-c1cc(N2CCOCC2)ncn1 |  |  | female dog, plasma | oral, 1.5 mg/kg | half-life | 2.2 h
Cc1ccc(C(CS(=O)(=O)c2ccccc2)=NN=C2N=C(c3ccc(Br)cc3)CS2)cc1 | WM 266-4 | cell growth or viability, MTT |  | 1.6 µg, 48 h | viability | 55.1%
Cc1nc(-c2cnc(NC(C)C)n(C)c2=O)ccc1Oc1ccnc(-c2cnn(C)c2)c1 |  |  | male beagle dog, plasma | oral, 10 mg/kg | AUC(0-t) | 19500 ng·h/mL
COCCc1ccc(OCC(O)CNC(C)C)cc1 (stereo not drawn) | CYP2D6 |  | human, plasma | oral, 100 mg, single dose, healthy volunteers | Cmax | 123 ng/mL
Nc1nc(N)c2nc(C(=O)NCc3ccccc3)cnc2n1 | CYP2D6 | enzyme activity, inhibitor, luciferase |  | 10 µM | inhibition | 105%
COc1cc2c3c(n(CCCN4CCOCC4)c(=O)c2cc1OC)-c1cc2c(cc1C3=O)OCO2 |  |  | male beagle dog, plasma | intravenous, 10 mg/m², infusion | AUC(0-inf) | 383 ng·h/mL
C[C@@H]1CCC[C@H](n2cnc(-c3cc(Cl)ccc3-n3cc(Cl)nn3)cc2=O)c2cc(ccn2)-c2c(cnn2C(F)F)NC1=O |  |  | male rabbit, plasma | intravenous, 0.8 mg/kg | Vd | 1.4 L/kg
